# In BindingDB's records for doi:10.1021/jm300345z (University of Copenhagen, 2012):
# Legend:
# [1] = biological target: Excitatory amino acid transporter 1 (Homo sapiens, UniProt P43003); assay: Inhibition of human EAAT1 expressed in HEK293 cells assessed as inhibition of 3[H]-D-Aspartate uptake after 6 mins by scintillation counting method
# Outline: (§1)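 HEK293 cell lines expressing EAAT1, EAAT2 or EAAT3 were cultured and assayed for [³H]-D-aspartate uptake, following an earlier published protocol. Inhibition is reported as IC50 in μM, with pIC50 ± SEM.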
# [2] = biological target: T1, Excitatory amino acid transporter 3 (Homo sapiens, UniProt P43005); assay: Inhibition of human EAAT3 expressed in HEK293 cells assessed as inhibition of 3[H]-D-Aspartate uptake after 6 mins by scintillation counting method; outline: as §1
# T1 sequence (P43005 whole entry): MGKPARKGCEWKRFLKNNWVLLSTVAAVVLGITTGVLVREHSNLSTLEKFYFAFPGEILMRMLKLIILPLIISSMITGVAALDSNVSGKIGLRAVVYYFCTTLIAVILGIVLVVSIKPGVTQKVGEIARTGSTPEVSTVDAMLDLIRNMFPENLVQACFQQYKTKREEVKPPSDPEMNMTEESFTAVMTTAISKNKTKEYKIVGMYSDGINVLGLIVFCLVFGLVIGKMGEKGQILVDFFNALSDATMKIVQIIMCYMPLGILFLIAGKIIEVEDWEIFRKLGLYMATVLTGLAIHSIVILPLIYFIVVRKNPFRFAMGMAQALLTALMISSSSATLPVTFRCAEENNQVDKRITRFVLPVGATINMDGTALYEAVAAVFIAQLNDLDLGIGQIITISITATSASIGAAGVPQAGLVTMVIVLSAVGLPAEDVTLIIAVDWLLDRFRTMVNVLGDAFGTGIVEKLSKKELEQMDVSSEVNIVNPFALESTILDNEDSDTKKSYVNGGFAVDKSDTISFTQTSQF
# [3] = biological target: Excitatory amino acid transporter 2 (Homo sapiens, UniProt P43004); assay: Inhibition of human EAAT2 expressed in HEK293 cells assessed as inhibition of 3[H]-D-Aspartate uptake after 6 mins by scintillation counting method; outline: as §1
# Sequence of Excitatory amino acid transporter 2 (P43004 whole entry): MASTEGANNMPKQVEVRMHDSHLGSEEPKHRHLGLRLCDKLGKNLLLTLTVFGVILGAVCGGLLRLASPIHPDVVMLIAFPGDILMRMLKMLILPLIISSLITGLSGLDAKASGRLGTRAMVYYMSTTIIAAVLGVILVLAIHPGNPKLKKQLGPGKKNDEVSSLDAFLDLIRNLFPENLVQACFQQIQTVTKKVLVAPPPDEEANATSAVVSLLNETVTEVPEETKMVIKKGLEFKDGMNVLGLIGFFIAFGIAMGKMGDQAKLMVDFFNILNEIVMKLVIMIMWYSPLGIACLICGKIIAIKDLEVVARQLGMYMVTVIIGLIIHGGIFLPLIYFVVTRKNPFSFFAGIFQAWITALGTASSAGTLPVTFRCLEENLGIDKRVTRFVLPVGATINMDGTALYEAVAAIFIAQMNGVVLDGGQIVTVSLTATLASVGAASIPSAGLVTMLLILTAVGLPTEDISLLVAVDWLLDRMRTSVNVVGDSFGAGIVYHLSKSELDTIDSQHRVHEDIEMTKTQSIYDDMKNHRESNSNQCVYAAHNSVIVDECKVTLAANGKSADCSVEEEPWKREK
# Sequence of Excitatory amino acid transporter 1 (P43003 whole entry): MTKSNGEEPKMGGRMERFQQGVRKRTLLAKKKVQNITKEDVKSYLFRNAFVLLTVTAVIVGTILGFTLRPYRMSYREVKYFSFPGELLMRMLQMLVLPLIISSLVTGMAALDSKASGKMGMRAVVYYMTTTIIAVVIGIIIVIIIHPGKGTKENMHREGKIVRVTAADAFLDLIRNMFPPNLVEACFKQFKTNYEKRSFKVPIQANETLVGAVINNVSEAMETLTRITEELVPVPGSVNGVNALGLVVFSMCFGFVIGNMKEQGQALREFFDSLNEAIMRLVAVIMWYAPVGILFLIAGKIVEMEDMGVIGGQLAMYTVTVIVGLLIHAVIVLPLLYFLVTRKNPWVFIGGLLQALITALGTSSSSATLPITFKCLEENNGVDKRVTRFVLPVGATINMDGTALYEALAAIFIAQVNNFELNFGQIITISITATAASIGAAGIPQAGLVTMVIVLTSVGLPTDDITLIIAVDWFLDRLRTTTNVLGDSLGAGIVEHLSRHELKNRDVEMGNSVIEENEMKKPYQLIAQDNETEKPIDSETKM
IC50 [1],IC50 [2],IC50 [3],Compound
> 100 µM,> 100 µM,> 100 µM,N#CC1C(=N)OC2=C(C(=O)CN(C(=O)c3ccccc3)C2)C1c1ccccc1 (configuration not stated)
> 300 µM,,,CC1(C)C2=C(CC(c3ccccc3)CC2=O)OC(=N)C1C#N (configuration not stated)
> 100 µM,> 100 µM,> 100 µM,N#CC1C(=N)OC2=C(C(=O)CN(c3ccccc3)C2)C1c1ccccc1 (configuration not stated)
